An excerpt weighted towards active compounds, which were near 3% of everything screened.
Insulin prom inh – inhibitors of insulin promoter-driven GFP, primary screen, imaging, TRM-6 cells (human fetal islet line), eGFP reporter, cell count. AID 1273, 2008. inhibition, % at 2 µM. reporter expression induced with tamoxifen. actives 0.9% (n = 130,000);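 active = inhibition above the mean plus 3 SD, with well images judged a real hit on visual review, cut at about 60% in these data, passing the limit was not always enough; inconclusive = inhibition over the cutoff but images rejected on review; inactive = inhibition not above the cutoff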
RAM inhibit – inhibitors of the yeast RAM network, primary screen, dse1pr::URA3 reporter, 5-FOA selection; S. cerevisiae dse1pr::URA3 reporter, 5-FOA growth OD615, 2 d; analog-sensitive cbk1-as2 kinase mutant strain; actives 1.8% (n = 190,000); inhibition, % at 50 µM; AID 868, 2007;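 active = inhibition above a set limit, 3 SD over mean compound inhibition, cut at about 8.4% in these data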;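 note: inhibition rescues growth on 5-FOA so higher OD means more RAM inhibition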
Yeast life ext – compounds extending yeast replicative lifespan, primary screen, S. cerevisiae, OD615; S. cerevisiae growth with nicotinamide; deaD strain in restrictive glucose medium; inhibition of the nicotinamide effect, % at 10 µM; actives 0.68% (n = 130,000);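 active = inhibition above a set limit, placed 3 SD over the median of all compounds, cut at about 26% in these data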
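Material: Modified budding yeast, DeaD strain | Medium: Restrictive glucose medium | Probe or stimulus: 1.5 mM nicotinamide | Dosing: Single dose 10 µM compound, 0.25% DMSO | Times: 48 h at 30 °C | Technique: OD615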
Yeast growth inh – growth inhibitors of yeast BB579 in restrictive medium, primary screen, yeast lifespan-shortening project, S. cerevisiae; inhibition, % at 10 µM; OD615, 48 h; actives 0.51% (n = 140,000);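 active = inhibition above a set limit, 3 SD over the mean compound inhibition, cut at about 44% in these data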
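System: DeaD yeast strain BB579; buffer or medium: CSMM-D dextrose restrictive medium; technique: OD at 615 nm; schedule: 4 h cell preincubation, 48 h compound exposure, 30 °C humidified; doses: single 10 µM dose; controls: amphotericin B 10 µg/mL, positive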
Ins promoter up – insulin promoter activators in MIN6 cells, imaging, high-content screening, mouse beta cells; MIN6 insulin promoter-GFP reporter; active compounds read high; z-score at 5 µM; actives 0.3% (n = 190,000); AID 1625, 2009;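 active = z-score above 3 at 5 µM with at least 500 cells counted in the well; inconclusive = wells under 500 cells, flagged as cytotoxic or low count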
RAM efflux-def – 5-FOA growth of efflux-deficient control yeast, dose response, counter-screen for RAM network inhibitor project, S. cerevisiae, OD615. S. cerevisiae efflux-deficient reporter strain, 5-FOA growth OD615, 2 days. shares compounds with RAM inhibit. 1,200 tested, under 10 active. max inhibition, %; call rule not given here
Numbers stand for hits; 0 = inactive; ? = inconclusive; - = no result shown.

SMILES	Insulin prom inh	RAM inhibit	Yeast life ext	Yeast growth inh	Ins promoter up	RAM efflux-def
CCOC(=O)C1=C(N)OC2=C(C(=O)CCC2)C1c1ccc(C)s1 (stereo not given)	-	0	0	0	0	-
CCCCOc1ccc(S(=O)(=O)Nc2cc(OC)ccc2OC)cc1	0	10.9	0	0	0	0
Clc1nc(Cl)nc(NCCC2=CCCCC2)n1	0	0	-	-	0	-
O=C(Nc1ccn(Cc2ccccc2F)n1)c1ccc(COc2ccc(Br)cc2)cc1	-	16.2	0	0	0	0
CCOC(=O)c1c(C)nc2c(c1-c1ccc(Cl)cc1)C(=O)CC(C)(C)C2	-	0	0	0	0	-
CCc1nn(CC(=O)Nc2ccc(Br)c(C)c2)c(=N)s1	0	0	-	-	0	-
CCOc1ccccc1NC(=O)C(OC(=O)c1ccc(CC)cc1)c1ccccc1 (stereo not given)	0	14.7	0	0	0	0
Cc1ccc(NC(=O)COc2ccc(CCO)cc2-n2nc3ccccc3n2)cc1C	0	12	0	0	0	0
Cc1nnc(C)n1N	-	0	-	-	0	-
O=C(CC12CC3CC(CC(C3)C1)C2)NC(=S)NCc1ccco1	0	15	-	-	0	0
CCOC(=O)c1c(NC(=O)CSc2nnc(-c3ccco3)o2)sc(C)c1C	0	11.5	0	0	0	0
O=C(CCOc1ccccc1)Nc1cccc(S(=O)(=O)Nc2ccccc2Cl)c1	0	17.6	0	0	0	0
CCOC(=O)c1c(-c2ccc(C)o2)csc1NC(=O)CSc1nncs1	0	11.8	0	0	0	0
O=c1c(/C=N/O)coc2ccc3ccccc3c12	0	23.1	0	0	0	0
Cc1cc([N+](=O)[O-])nn1CCC(=O)Nc1nccs1	0	0	-	-	-	-
CCN(CC(O)CON=C1c2ccccc2-c2ccccc21)S(=O)(=O)c1ccc(C)cc1 (stereo not given)	-	15	0	0	0	0
CCN(Cc1ccccc1)c1ccc(/C=C(\C#N)c2ccccn2)cc1	-	17.0	0	0	0	0
COc1nc(-c2ccccc2)ccc1-c1noc(COc2ccccc2)n1	0	13.2	0	0	0	0
Cc1ccc(S(=O)(=O)NCCC(c2ccccc2)c2ccco2)cc1 (stereo not given)	0	14	0	0	0	0
Cc1ccc(-c2noc(CN(C(=O)CCCN3C(=O)c4ccccc4C3=O)C(C)C)n2)cc1	0	-	-	-	-	-
O=C(COc1ccc2c(c1)C(=O)CC1(CCCCC1)O2)NCc1ccccc1	0	12	0	0	0	0
COC(=O)C1=C(C)Nc2c(c(=O)n(C)c(=O)n2C)C1c1ccncc1 (stereo not given)	0	0	0	0	0	-
Cn1c(N2CCOCC2)c(/C=N/O)c2ccccc21	-	0	-	-	0	-
COc1ccc(-n2nc(C(=O)Nc3ccc(OC)c(OC)c3)c3c4ccccc4n(C)c3c2=O)cc1	0	12.6	0	0	0	0
Cc1ccc(S(=O)(=O)Nc2ccccc2C=Nc2cccc(C)c2C)cc1	-	0	0	0	0	-
SMILES	Insulin prom inh	RAM inhibit	Yeast life ext	Yeast growth inh	Ins promoter up	RAM efflux-def
Cc1ccc(C)c(N2CCN(C(=O)c3ccc(Cn4c(=S)[nH]c5ccc(N6CCOCC6)cc5c4=O)cc3)CC2)c1	0	12.6	-	-	0	0
CC(C)(C)c1nc(SCC(=O)N2CC(=O)Nc3ccccc32)c2ccccc2n1	0	0	-	-	0	-
COn1c(SC(C)C)nc2ccccc2c1=O	0	0	0	0	0	-
CC(=O)c1c(O)cc(C)n(-c2ccc(F)cc2)c1=O	0	0	-	-	0	-
Nc1nc(-c2ccccc2)c(-c2ccccc2)s1	0	0	0	0	0	-
CNS(=O)(=O)c1cccc2cccnc12	0	0	0	0	0	-
COc1ccc(-c2ccc(-c3noc(-c4ccccc4)n3)c(OC)n2)cc1	0	13.2	0	0	0	0
C=CCOC(=O)/C(=C/c1cccc2ccccc12)NC(=O)c1ccccc1	0	41.8	0	0	-	0
CCN(CC)S(=O)(=O)c1ccc(NCC2COc3ccccc3O2)c([N+](=O)[O-])c1 (stereo not given)	0	17.4	0	0	0	0
O=C(/C=C/c1cccc(C(F)(F)F)c1)Nc1cccc(C(F)(F)F)c1	0	11.7	0	0	0	0
O=C(Nc1ccc(Br)c2ccccc12)c1ccc2ccccc2c1O	-	-	-	-	0	-
NC(=O)N/N=C\c1cc(Br)ccc1O	0	0	0	0	0	-
CCOC(=O)c1sc(=S)n(C)c1NC(=O)c1ccccc1Cl	-	0	0	0	0	-
CCOC(=O)C1=C(O)/C(=C/c2cc(OC)c(O)c(OC)c2)SC1=Nc1ccc(OC)cc1	0	16	0	0	-	0
COc1ccc(CCNC(=O)c2ccc(-c3ccc([N+](=O)[O-])cc3Cl)o2)cc1	?	13.1	0	0	0	0
CCCNC(=O)c1nc(C)n(-c2ccc([N+](=O)[O-])cc2)n1	-	0	-	-	0	-
CN(C)c1ccc(N=Nc2ccccc2C(=O)OCC(=O)Nc2ccccc2C(F)(F)F)cc1	0	20	29	0	0	0
O=C(Nc1cccc(C(F)(F)F)c1)C1CCCCC1	-	21.8	0	0	-	0
CN(C(=O)CSc1nc2c(c(=O)[nH]1)CCC2)c1ccccc1	0	0	-	-	0	-
CC(C)c1nnc(NC(=O)C2CCN(S(=O)(=O)c3ccc(-n4cnnn4)cc3)CC2)s1	0	0	-	-	0	-
CCCc1[nH]n(-c2ccc([N+](=O)[O-])cc2)c(=O)c1C(C)=NCc1ccncc1	-	-	-	-	0	-
CC(C)c1ccc(CNC(=O)CSCC(=O)Nc2ccc3ccccc3c2)cc1	0	13.1	0	0	0	0
Cc1ccccc1OCCNc1cc(N2CCCCC2)ccc1[N+](=O)[O-]	0	14.2	0	0	0	0
CCNS(=O)(=O)c1ccc(NS(=O)(=O)c2cc(C)ccc2C)cc1	0	0	0	0	0	-
O=C(Nc1ccnc(=O)[nH]1)c1sc2ccccc2c1Cl	-	-	-	-	0	-
CN(C)C(=O)COC(=O)c1cccc(CN2C(=O)c3ccccc3C2=O)c1	0	0	-	-	0	-
CCOc1cc(/C=C/c2cc(C(=O)O)c3ccccc3n2)ccc1O	0	0	0	0	0	-
CCN(CC)c1ccc(C(=O)OCC(=O)Nc2ccccc2-c2ccccc2)cc1	0	21.8	0	0	0	0
COC(=O)c1sc(-c2ccccc2)cc1NC(=O)c1ccccc1	0	0	0	0	0	-

High-throughput results (PubChem)
